Assay results taken from ChEMBL document CHEMBL1255300, “Pharmacodynamics of the antibacterial effect and emergence of resistance to tomopenem, formerly RO4908463/CS-023, in an in vitro pharmacokinetic model of Staphylococcus aureus infection” (Antimicrob Agents Chemother, 2008).
In brackets after ≈: the same amount, converted by molar mass.

Experiments:
Staphylococcus aureus [1] = experiment: T>MIC for 2-log drop in count in methicillin-sensitive Staphylococcus aureus 5956 in in vitro pharmacokinetic model after 24 hrs using 10^8 CFU/ml inoculum; type: functional
Summary of the method: (§1)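 Dose-ranging: 7–13 simulated regimens per strain giving T>MIC of 0–100% (MIC from 10% MHB), at 106 or 10^8 CFU/ml as stated.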

Staphylococcus aureus [2] = experiment: Antibacterial activity against methicillin-resistant Staphylococcus aureus 33815 infected in in vitro pharmacokinetic model assessed as reduction in viable count at 750 mg, iv every 8 hrs measured after 36 hrs using 10^8 CFU/ml inoculum; type: functional
Summary of the method: (§2)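 PK model at 37°C in 10% MHB. […] A 0.5 McFarland suspension (1 ml) was added and the model run overnight to reach 10^8 CFU/ml before dosing. Counts were spiral-plated on nutrient agar with β-lactamase. Change in log CFU/ml was measured from time 0; at least triplicate.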

Staphylococcus aureus [3] = experiment: Antibacterial activity against methicillin-resistant Staphylococcus aureus 33820 infected in in vitro pharmacokinetic model assessed as time required to 99.9% killing at 1500 mg, iv every 8 hrs using 10^6 CFU/ml inoculum; type: functional
Staphylococcus aureus [4] = experiment: Antibacterial activity against methicillin-sensitive Staphylococcus aureus 5956 by broth dilution method; type: functional
[5] = Plasma protein binding in human; type: ADME, cell-free; details: read-out: PPB
Staphylococcus aureus [6] = experiment: Antibacterial activity against methicillin-resistant Staphylococcus aureus 33815 infected in in vitro pharmacokinetic model assessed as reduction in viable count at 1500 mg, iv every 8 hrs measured after 12 hrs using 10^8 CFU/ml inoculum; type: functional; summary of the method: as §2
Staphylococcus aureus [7] = experiment: Antibacterial activity against methicillin-resistant Staphylococcus aureus 33827 infected in in vitro pharmacokinetic model assessed as reduction in viable count at 750 mg, iv every 8 hrs measured after 24 hrs using 10^6 CFU/ml inoculum; type: functional
Summary of the method: (§3)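 Single-compartment dilutional in vitro PK model, 10% Mueller-Hinton broth, 37°C, stirred, dilution 132 ml/h. […] Inoculum 10^6 CFU/ml (added 45 min pre-dose) or 10^8 CFU/ml (run overnight). Viable counts by spiral plating, beta-lactamase neutralization, detection limit 10^2 CFU/ml. At least triplicate.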

Staphylococcus aureus [8] = experiment: Antibacterial activity against methicillin-resistant Staphylococcus aureus 33827 infected in in vitro pharmacokinetic model assessed as reduction in viable count at 1500 mg, iv every 8 hrs measured after 48 hrs using 10^6 CFU/ml inoculum; type: functional; summary of the method: as §3
Staphylococcus aureus [9] = experiment: Antibacterial activity against methicillin-resistant Staphylococcus aureus 33922 infected in in vitro pharmacokinetic model assessed as reduction in viable count at 1500 mg, iv every 8 hrs measured after 36 hrs using 10^8 CFU/ml inoculum; type: functional
Staphylococcus aureus [10] = experiment: Antibacterial activity against methicillin-resistant Staphylococcus aureus 33815 infected in in vitro pharmacokinetic model assessed as reduction in viable count at 1500 mg, iv every 8 hrs measured after 36 hrs using 10^6 CFU/ml inoculum; type: functional
Summary of the method: (§4)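 Single-compartment dilutional in vitro PK model, 37°C, stirred, in 10% Mueller-Hinton broth. […] Inoculum 10^6 CFU/ml from a 24-h plate culture was added 45 min before dosing. Viable counts by spiral plating on nutrient agar with β-lactamase neutralization. Log change was taken from time 0; detection limit 10^2 CFU/ml; at least triplicate.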

Staphylococcus aureus [11] = experiment: T>MIC for 4-log drop in count in methicillin-sensitive Staphylococcus aureus 5956 in in vitro pharmacokinetic model after 24 hrs using 10^8 CFU/ml inoculum; type: functional; summary of the method: as §1
Staphylococcus aureus [12] = experiment: Antibacterial activity against methicillin-resistant Staphylococcus aureus 33921 by broth dilution method; type: functional
Summary of the method: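 MIC by CLSI broth dilution, or by broth dilution in 10% Mueller-Hinton broth at nondoubling dilutions.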

Staphylococcus aureus [13] = experiment: T>MIC for 1-log drop in count in methicillin-sensitive Staphylococcus aureus 5956 in in vitro pharmacokinetic model after 24 hrs using 10^6 CFU/ml inoculum; type: functional; summary of the method: as §1
Serum = experiment: Drug level in human serum at 700 mg; type: ADME, cell-free
Staphylococcus aureus [14] = experiment: Antibacterial activity against methicillin-resistant Staphylococcus aureus 33820 by broth dilution method; type: functional
Summary of the method: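 Standard CLSI broth dilution MIC.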

Staphylococcus aureus [15] = experiment: Antibacterial activity against methicillin-resistant Staphylococcus aureus 33820 infected in in vitro pharmacokinetic model assessed as time required to 99.9% killing at 750 mg, iv every 8 hrs using 10^6 CFU/ml inoculum; type: functional
Staphylococcus aureus [16] = experiment: Antibacterial activity against methicillin-resistant Staphylococcus aureus 33815 infected in in vitro pharmacokinetic model assessed as reduction in viable count at 1500 mg, iv every 8 hrs measured after 24 hrs using 10^6 CFU/ml inoculum; type: functional; summary of the method: as §4
Staphylococcus aureus [17] = experiment: Antibacterial activity against methicillin-resistant Staphylococcus aureus 33815 infected in in vitro pharmacokinetic model assessed as reduction in viable count at 750 mg, iv every 8 hrs measured after 36 hrs using 10^6 CFU/ml inoculum; type: functional; summary of the method: as §4
Staphylococcus aureus [18] = experiment: T>MIC for 3-log drop in count in methicillin-resistant Staphylococcus aureus 33815 in in vitro pharmacokinetic model after 24 hrs using 10^6 CFU/ml inoculum; type: functional
Staphylococcus aureus [19] = experiment: T>MIC for static effect in methicillin-resistant Staphylococcus aureus 33827 in in vitro pharmacokinetic model after 24 hrs using 10^6 CFU/ml inoculum; type: functional
Staphylococcus aureus [20] = experiment: T>MIC for static effect in methicillin-resistant Staphylococcus aureus 33829 in in vitro pharmacokinetic model after 24 hrs using 10^6 CFU/ml inoculum; type: functional
Staphylococcus aureus [21] = experiment: T>MIC for 4-log drop in count in methicillin-resistant Staphylococcus aureus 33815 in in vitro pharmacokinetic model after 24 hrs using 10^6 CFU/ml inoculum; type: functional
Staphylococcus aureus [22] = experiment: T>MIC for 4-log drop in count in methicillin-resistant Staphylococcus aureus 33922 in in vitro pharmacokinetic model after 24 hrs using 10^8 CFU/ml inoculum; type: functional
Staphylococcus aureus [23] = experiment: Antibacterial activity against methicillin-resistant Staphylococcus aureus 33815 infected in in vitro pharmacokinetic model assessed as reduction in viable count at 1500 mg, iv every 8 hrs measured after 48 hrs using 10^6 CFU/ml inoculum; type: functional; summary of the method: as §4
Staphylococcus aureus [24] = experiment: Antibacterial activity against methicillin-sensitive Staphylococcus aureus 5956 infected in in vitro pharmacokinetic model assessed as reduction in viable count at 750 mg, iv every 8 hrs measured after 48 hrs using 10^6 CFU/ml inoculum; type: functional
Staphylococcus aureus [25] = experiment: Antibacterial activity against methicillin-resistant Staphylococcus aureus 33815 infected in in vitro pharmacokinetic model assessed as time required to 99.9% killing at 1500 mg, iv every 8 hrs using 10^8 CFU/ml inoculum; type: functional
Summary of the method: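 T99 and T99.9 were taken as the times for the count to fall 99% or 99.9% from time 0, using serial viable counts over 48 h. Inoculum was 10^8 CFU/ml, grown overnight in the model before dosing.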

Staphylococcus aureus [26] = experiment: T>MIC for 3-log drop in count in methicillin-sensitive Staphylococcus aureus 5956 in in vitro pharmacokinetic model after 24 hrs using 10^6 CFU/ml inoculum; type: functional; summary of the method: as §1
Staphylococcus aureus [27] = experiment: Antibacterial activity against methicillin-resistant Staphylococcus aureus 33815 infected in in vitro pharmacokinetic model assessed as reduction in viable count at 750 mg, iv every 8 hrs measured after 48 hrs using 10^6 CFU/ml inoculum; type: functional; summary of the method: as §4

In the case of `C[C@@H](O)[C@H]1C(=O)N2C(C(=O)O)=C(S[C@H]3C[C@@H](C(=O)N4CC[C@H](NC(=O)CNC(=N)N)C4)N(C)C3)[C@H](C)[C@H]12` [TOMOPENEM], the “fT>MIC” value (Staphylococcus aureus [1]) is reported as 7.4%, the log10CFU/ml (Staphylococcus aureus [2]) is reported as 5.5 and the Time (Staphylococcus aureus [3]) is reported as 12 h. For the same compound, the MIC (Staphylococcus aureus [4]) was 0.06 µg/mL (≈ 0.112 µM), the fraction unbound [5] was > 0.9 and the log10CFU/ml (Staphylococcus aureus [6]) was 1.5. The log10CFU/ml (Staphylococcus aureus [7]) was 3.6, the log10CFU/ml (Staphylococcus aureus [8]) was 3.6 and the log10CFU/ml (Staphylococcus aureus [9]) was 5.2. The log10CFU/ml (Staphylococcus aureus [10]) was 4.2, the “fT>MIC” value (Staphylococcus aureus [11]) was 20.1% and the MIC (Staphylococcus aureus [12]) was 0.5 µg/mL (≈ 0.93 µM). For the same compound, the “fT>MIC” value (Staphylococcus aureus [13]) was 7.4%, the Drug uptake (Serum) was 44 mg/L and the MIC (Staphylococcus aureus [14]) was 16 µg/mL (≈ 29.8 µM). The Time (Staphylococcus aureus [15]) was 12 h, the log10CFU/ml (Staphylococcus aureus [16]) was 4.2 and the log10CFU/ml (Staphylococcus aureus [17]) was 4.2. For the same compound, the “fT>MIC” value (Staphylococcus aureus [18]) was 17.1%, the “fT>MIC” value (Staphylococcus aureus [19]) was 15.4% and the “fT>MIC” value (Staphylococcus aureus [20]) was 12.1%. The “fT>MIC” value (Staphylococcus aureus [21]) was 29.6%, the “fT>MIC” value (Staphylococcus aureus [22]) was 15% and the log10CFU/ml (Staphylococcus aureus [23]) was 4.2. For the same compound, the log10CFU/ml (Staphylococcus aureus [24]) was 4.5, the Time (Staphylococcus aureus [25]) was 24 h and the “fT>MIC” value (Staphylococcus aureus [26]) was 10.1%. For the same compound, the log10CFU/ml (Staphylococcus aureus [27]) was 4.2.
